From ChEMBL document CHEMBL1126988, “Quinolone antibacterials containing the new 7-[3-(1-aminoethyl)-1- pyrrolidinyl] side chain: the effects of the 1-aminoethyl moiety and its stereochemical configurations on potency and in vivo efficacy” (J Med Chem, 1993)
≈ marks a conversion by molar mass, not a printed value.

Tests used:
[1] = system: Escherichia coli; test: Antibacterial activity against Escherichia coli Vogel after subcutaneous administration in mouse; type: functional; details: Escherichia coli, sc; read-out: PD50
[2] = system: Escherichia coli; test: Antibacterial activity against Escherichia coli Vogel after oral administration in mouse; type: functional; details: Escherichia coli, po; read-out: PD50
[3] = system: Streptococcus pneumoniae; test: Minimum inhibitory concentration was evaluated in vitro against Streptococcus pneumoniae SV-1; type: functional; details: Streptococcus pneumoniae; read-out: MIC
How it was run: (§1)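 Standard microtitration broth assay against a panel of 10 Gram-positive and Gram-negative organisms. MIC read in µg/mL and averaged over multiple experiments.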

[4] = system: Staphylococcus aureus; test: Minimum inhibitory concentration was evaluated in vitro against Staphylococcus aureus UC 76; type: functional; details: Staphylococcus aureus; read-out: MIC; how it was run: as §1
[5] = system: Enterobacter cloacae; test: Minimum inhibitory concentration in vitro against Enterobacter cloacae MA 2646; type: functional; details: Enterobacter cloacae; read-out: MIC
[6] = Clonogenic cytotoxicity against hamster V-79 cells; type: functional, Cricetulus griseus, V79
How it was run: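 Chinese hamster V-79 cells grown overnight, then drug-treated for 3 h at 37 °C. Medium is replaced with fresh medium and cells are incubated 5 days to allow colony formation. IC50 (µg/mL) is the concentration inhibiting colony formation by 50% relative to control.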

[7] = system: Klebsiella pneumoniae; test: Minimum inhibitory concentration was evaluated in vitro against Klebsiella pneumoniae MGH2; type: functional; details: Klebsiella pneumoniae; read-out: MIC; how it was run: as §1
[8] = system: Streptococcus pyogenes; test: Antibacterial activity measured as mouse protection against Streptococcus pyogenes C 203 after subcutaneous administration; type: functional; details: Streptococcus pyogenes, C 203, sc; read-out: PD50
[9] = system: Streptococcus pyogenes; test: Minimum inhibitory concentration was evaluated in vitro against Streptococcus pyogenes C 203; type: functional; details: Streptococcus pyogenes; read-out: MIC; how it was run: as §1
[10] = species: Mus musculus; test: Compounds were evaluated for phototoxicity no-effect dose in mouse; type: functional
How it was run: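 Depilated female CD-1 mice, five per dose plus controls. Animals are dosed orally and then exposed daily to UV-A (320–400 nm) for 3 h, for up to 4 days or until a definite positive response. Redness or erythema relative to controls, read 24 h after irradiation, counts as positive. Reported as the highest dose with no effect (mg/kg).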

[11] = system: Escherichia coli; test: Antibacterial activity in vitro against Escherichia coli Vogel; type: functional; details: Escherichia coli; read-out: MIC; how it was run: as §1
[12] = system: Pseudomonas aeruginosa; test: Minimum inhibitory concentration was evaluated in vitro against Pseudomonas aeruginosa UI-18; type: functional; details: Pseudomonas aeruginosa; read-out: MIC; how it was run: as §1
[13] = system: Enterococcus faecalis; test: Minimum inhibitory concentration was evaluated in vitro against Enterococcus faecalis MGH-2; type: functional; details: Enterococcus faecalis; read-out: MIC; how it was run: as §1
[14] = system: Streptococcus pyogenes; test: Compounds were evaluated in vivo for antibacterial activity for mouse protection against Streptococcus pyogenes C 203 after oral administration; type: functional; details: Streptococcus pyogenes, C 203, po; read-out: PD50
[15] = system: Staphylococcus aureus; test: Minimum inhibitory concentration was evaluated in vitro against Staphylococcus aureus H 228; type: functional; details: Staphylococcus aureus; read-out: MIC; how it was run: as §1
[16] = system: Providencia rettgeri; test: Minimum inhibitory concentration was evaluated in vitro against Providencia rettgeri M1771; type: functional; details: Providencia rettgeri; read-out: MIC; how it was run: as §1
[17] = molecular target: DNA gyrase (Escherichia coli, UniProt P0AES4+P0AES6); test: Inhibition against DNA gyrase; type: protein-complex assay

CCNC[C@@H]1CCN(c2c(F)cc3c(=O)c(C(=O)O)cn(CC)c3c2F)C1 gave an ED50 [1] of 3 mg/kg, an ED50 [2] of 10 mg/kg and an MIC [3] of 0.1 µg/mL (≈ 0.264 µM). The MIC [4] was 0.05 µg/mL (≈ 0.132 µM), the MIC [5] was 0.2 µg/mL (≈ 0.527 µM) and the Cytotoxicity [6] was 190 µg/mL. The MIC [7] was 0.1 µg/mL (≈ 0.264 µM), the ED50 [8] was 4 mg/kg and the MIC [9] was 0.1 µg/mL (≈ 0.264 µM). For the same molecule, the Dose [10] was 1.5 mg/kg, the MIC [11] was 0.1 µg/mL (≈ 0.264 µM) and the MIC [12] was 1.6 µg/mL (≈ 4.22 µM). The MIC [13] was 0.1 µg/mL (≈ 0.264 µM), the ED50 [14] was 10 mg/kg and the MIC [15] was 0.05 µg/mL (≈ 0.132 µM). The MIC [16] was 0.2 µg/mL (≈ 0.527 µM).
For NC1CCN(c2nc3c(cc2F)c(=O)c(C(=O)O)cn3-c2ccc(F)cc2F)C1 (configuration not stated) [TOSUFLOXACIN], the ED50 [1] was 0.2 mg/kg, the ED50 [2] was 0.5 mg/kg and the MIC [3] was 0.05 µg/mL (≈ 0.124 µM). The MIC [4] was 0.013 µg/mL (≈ 0.0322 µM), the MIC [5] was 0.025 µg/mL (≈ 0.0618 µM) and the Cytotoxicity [6] was 120 µg/mL. The MIC [7] was 0.1 µg/mL (≈ 0.247 µM), the ED50 [8] was 3 mg/kg and the MIC [9] was 0.05 µg/mL (≈ 0.124 µM). The Dose [10] was greater than 100 mg/kg, the MIC [11] was 0.025 µg/mL (≈ 0.0618 µM) and the MIC [12] was 0.4 µg/mL (≈ 0.989 µM). The MIC [13] was 0.1 µg/mL (≈ 0.247 µM), the ED50 [14] was 5 mg/kg and the MIC [15] was 0.05 µg/mL (≈ 0.124 µM). It also gave an MIC [16] of 0.1 µg/mL (≈ 0.247 µM).
For C[C@H](N)[C@H]1CCN(c2cc3c(cc2F)c(=O)c(C(=O)O)cn3C2CC2)C1, the IC50 [17] was 20.9 µM, the MIC [3] was 0.2 µg/mL (≈ 0.556 µM) and the MIC [4] was 0.1 µg/mL (≈ 0.278 µM). The MIC [5] was 0.2 µg/mL (≈ 0.556 µM), the MIC [7] was 0.4 µg/mL (≈ 1.11 µM) and the ED50 [8] was 12 mg/kg. The MIC [9] was 0.1 µg/mL (≈ 0.278 µM), the MIC [11] was 0.2 µg/mL (≈ 0.556 µM) and the MIC [12] was 1.6 µg/mL (≈ 4.45 µM). The MIC [13] was 0.4 µg/mL (≈ 1.11 µM), the ED50 [14] was greater than 100 mg/kg and the MIC [15] was 0.8 µg/mL (≈ 2.23 µM). The MIC [16] was 0.8 µg/mL (≈ 2.23 µM).
COc1c(N2CCC(N)C2)c(F)cc2c(=O)c(C(=O)O)cn(C3CC3)c12 (configuration not stated) gave an ED50 [1] of 0.4 mg/kg, an ED50 [2] of 3 mg/kg and an MIC [3] of 0.025 µg/mL (≈ 0.0692 µM). It also gave an MIC [4] of 0.013 µg/mL (≈ 0.036 µM), an MIC [5] of 0.025 µg/mL (≈ 0.0692 µM) and a Cytotoxicity [6] of 45 µg/mL. For the same molecule, the MIC [7] was 0.05 µg/mL (≈ 0.138 µM), the ED50 [8] was 3 mg/kg and the MIC [9] was 0.025 µg/mL (≈ 0.0692 µM). The Dose [10] was greater than 100 mg/kg, the MIC [11] was 0.025 µg/mL (≈ 0.0692 µM) and the MIC [12] was 0.2 µg/mL (≈ 0.553 µM). For the same molecule, the MIC [13] was 0.05 µg/mL (≈ 0.138 µM), the ED50 [14] was 10 mg/kg and the MIC [15] was 0.05 µg/mL (≈ 0.138 µM). The MIC [16] was 0.1 µg/mL (≈ 0.277 µM).
For CN[C@H](C)[C@H]1CCN(c2c(F)cc3c(=O)c(C(=O)O)cn(C4CC4)c3c2C(F)(F)F)C1 (mixture of isomers), the ED50 [1] was 2 mg/kg, the ED50 [2] was 4 mg/kg and the MIC [3] was 0.013 µg/mL. It also gave an MIC [4] of 0.013 µg/mL, an MIC [5] of 0.4 µg/mL and a Cytotoxicity [6] of 130 µg/mL. It also gave an MIC [7] of 0.8 µg/mL, an ED50 [8] of 0.3 mg/kg and an MIC [9] of 0.013 µg/mL. It also gave a Dose [10] greater than 100 mg/kg, an MIC [11] of 0.4 µg/mL and an MIC [12] of 3.1 µg/mL. It also gave an MIC [13] of 0.1 µg/mL, an ED50 [14] of 0.8 mg/kg and an MIC [15] of 0.025 µg/mL. It also gave an MIC [16] of 0.8 µg/mL.
